Published values gathered from unrelated publications.
Each line is one published result; the experiments were not run side by side.
Target: Protein kinase C epsilon type (PRKCE, Homo sapiens, UniProt Q02156)
Residues used in one study (Q02156 1-737): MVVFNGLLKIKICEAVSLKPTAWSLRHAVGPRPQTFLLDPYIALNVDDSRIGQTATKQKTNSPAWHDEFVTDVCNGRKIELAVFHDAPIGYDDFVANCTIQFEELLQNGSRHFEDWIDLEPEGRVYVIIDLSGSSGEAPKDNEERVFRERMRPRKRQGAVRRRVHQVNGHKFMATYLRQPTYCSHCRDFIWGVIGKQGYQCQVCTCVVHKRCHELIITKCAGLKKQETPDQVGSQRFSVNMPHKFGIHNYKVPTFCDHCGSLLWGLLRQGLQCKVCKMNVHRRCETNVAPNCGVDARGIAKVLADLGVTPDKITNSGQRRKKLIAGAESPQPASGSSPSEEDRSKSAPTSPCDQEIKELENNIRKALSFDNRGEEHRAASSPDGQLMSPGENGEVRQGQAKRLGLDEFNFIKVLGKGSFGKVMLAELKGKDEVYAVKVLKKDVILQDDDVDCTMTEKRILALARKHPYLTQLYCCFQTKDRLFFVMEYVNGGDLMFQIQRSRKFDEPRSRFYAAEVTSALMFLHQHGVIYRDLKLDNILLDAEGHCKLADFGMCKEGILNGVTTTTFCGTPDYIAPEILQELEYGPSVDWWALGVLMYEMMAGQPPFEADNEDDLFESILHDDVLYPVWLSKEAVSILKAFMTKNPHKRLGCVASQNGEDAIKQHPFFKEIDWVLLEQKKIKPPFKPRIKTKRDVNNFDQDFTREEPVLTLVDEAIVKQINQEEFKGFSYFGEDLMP

Structure (SMILES)	assay	setting	measurement	value
O=C(CSc1nc2nccnc2c(=O)n1CCc1ccccc1)Nc1nccs1	enzyme activity, inhibitor	10 µM	inhibition	-23%
CN1CC(Oc2cnc(C#N)cc2-c2ccn3nc(NC(=O)C4CC4)cc3c2)C1	enzyme activity, inhibitor	1 µM	inhibition	6%
Cc1cnc(NC2CCOCC2)nc1-n1cnc(C(=O)NC(CN)c2cc(F)cc(Cl)c2)c1 (centres unmarked)	enzyme activity, inhibitor, radiometric	1 µM	remaining activity	91%
Cc1ccc(NC(=O)c2ccc(C)c(C(F)(F)F)c2)cc1C#Cc1nn(C2CCC(O)CC2)c2ncnc(N)c12 (centres unmarked)	cell-free assay	10 µM	remaining signal	117%
Cc1ccc(C(=O)Nc2ccc(CN3CCN(C)CC3)c(C(F)(F)F)c2)cc1C#Cc1cnc2cccnn12	enzyme activity	23.5 nM	remaining activity	77%
O=C(Nc1cnn(-c2csc(C(=O)NC3COC3)c2)c1)Nc1c(F)cccc1Cl	enzyme activity, inhibitor	5 µM	remaining activity	94.2%
CCCCN(CCCC)C(=O)CN1C[C@@H](c2cc(OC)c3c(c2)OCO3)[C@H](C(=O)O)[C@H]1CC(C)(C)CCC	cell-free assay, competition with immobilised ligand	1 µM	remaining binding	100%
Cn1cncc1C1=CN(c2ncnc3[nH]cnc23)CCS1	enzyme activity, inhibitor, radiometric	2 µM	inhibition	92.7%
CC(C)c1ccc(NC(=O)c2cccs2)c(-c2nc3ccccc3[nH]c2=O)c1	enzyme activity, inhibitor	1 µM	activity vs control	109%
CN(C)CC#Cc1ccc(OCCCc2sc(N3CCc4cccc(C(=O)Nc5nc6ccccc6s5)c4C3)nc2C(=O)O)c(F)c1	cell-free assay, competition with immobilised ligand	1 µM	remaining binding	100%
CC(C)(C)c1nc2c(s1)c1nc(N)ncc1c1ccc(NS(=O)(=O)c3c(F)cccc3F)c(F)c12	enzyme activity, inhibitor, radiometric	1 µM	remaining activity	133%
CNC(=O)Nc1ccc2c(c1)CC[C@@]21OC(=O)N(CC(=O)N(Cc2ccc(F)cc2)[C@@H](C)C(F)(F)F)C1=O	cell-free assay, competition with immobilised ligand	1 µM	remaining binding	22%
CNC(=O)c1cc(Oc2ccc(NC(=O)Nc3ccc(Cl)c(C(F)(F)F)c3)cc2)ccn1	cell-free assay	0.5 µM	remaining signal	96.4%
CN([C@@H]1CCc2c(CC(=O)O)c3cc(S(C)(=O)=O)ccc3n2C1)S(=O)(=O)c1ccc(F)cc1	cell-free assay, competition with immobilised ligand	1 µM	remaining binding	87%
Cc1ccc(-n2nc(C(C)(C)C)cc2NC(=O)Nc2ccc(OCCN3CCOCC3)c3ccccc23)cc1	enzyme activity, inhibitor	10 µM	inhibition	16%
Nc1c(C(=O)NCc2ccc(C(=O)NCCCC3CCCCC3)cc2)cnn1-c1ccccc1	cell-free assay, competition with immobilised ligand	0.1 µM	remaining binding	100%
CCN(CC)CCNC(=O)c1c(C)[nH]c(/C=C2\C(=O)Nc3ccc(F)cc32)c1C	enzyme activity, inhibitor	10 µM	inhibition	21%
COc1ccc(COc2ccc(Cc3cnc(N)nc3N)cc2OC)cc1	cell-free assay	0.5 µM	remaining signal	95.7%
Nc1ncnc2occ(-c3ccc(NC(=O)Nc4cc(C(F)(F)F)ccc4F)cc3)c12	cell-free assay	20 µM	remaining signal	50%
CC/C(=N\NC(=O)NCc1cccc(O)c1)c1ccc(O)c(C)c1O	enzyme activity, inhibitor	0.1 µM	inhibition	19.6%
Cc1ccc(C(=O)NCc2ccsc2)cc1C#Cc1cn(C(C)C)c2ncnc(N)c12	enzyme activity, inhibitor	1 µM	activity vs control	104%
CN(C)c1ncnc(-c2ccc3nc(Nc4cc(CN5CCN(C(=O)CC(F)(F)F)CC5)ccn4)[nH]c3c2)c1Cl	cell-free assay, competition with immobilised ligand	1 µM	remaining binding	100%
O=C1NC(=O)c2cc(Nc3ccc(F)cc3)c(Nc3ccc(F)cc3)cc21	cell-free assay	0.5 µM	remaining signal	97.8%
CCN(CC)c1ccc(C2=NNC(=O)CC2C)cc1[N+](=O)[O-] (centres unmarked)	enzyme activity, inhibitor	10 µM	remaining activity	95%
Cc1nc(Cc2cccc(C(F)(F)F)c2)sc1-c1ccc(C(N)=O)nc1	cell-free assay, competition with immobilised ligand	1 µM	remaining binding	100%
COc1cc2ncnc(Nc3ccc(Oc4ccccc4)c(C)c3C)c2cc1OC	enzyme activity, inhibitor	1 µM	inhibition	-5%
